In brackets after ≈: the same amount, converted by molar mass.
Key:
Escherichia coli [1] = experiment: Antimicrobial activity against Escherichia coli DH10B by agar dilution method; assay type: functional; conditions: K-12 DH10B
How it was run: (§1)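 MICs measured by agar dilution on Mueller-Hinton agar plates, the method used for imipenem and imipenem combined with clavulanate; other MICs were obtained by Etest. Results were interpreted according to CLSI guidelines. Test strains were E. coli DH10B recombinants carrying cloned PER-1, PER-2 or PER-6 β-lactamase genes.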

[2] = test system: Aeromonas allosaccharophila; experiment: Antimicrobial activity against Aeromonas allosaccharophila AL-1 expressing beta-lactamase PER6 by agar dilution method; assay type: functional
How it was run: (§2)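 The test organism was environmental isolate AL-1, recovered from Seine River water on MacConkey agar containing ceftazidime (2 μg/ml). It was identified by API 32GN and 16S rRNA gene sequencing. MICs were determined by agar dilution on Mueller-Hinton agar and interpreted by CLSI guidelines.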

[3] = test system: Aeromonas allosaccharophila; experiment: Ratio of Kcat to Km for Aeromonas allosaccharophila AL-1 beta-lactamase PER2
Escherichia coli [4] = experiment: Antimicrobial activity against Escherichia coli DH10B harboring recombinant Aeromonas allosaccharophila AL-1 beta-lactamase PER1 by agar dilution method; assay type: functional; conditions: K-12 DH10B
Escherichia coli [5] = experiment: Antimicrobial activity against Escherichia coli DH10B harboring recombinant Aeromonas allosaccharophila AL-1 beta-lactamase PER6 by agar dilution method; assay type: functional; conditions: K-12 DH10B
Escherichia coli [6] = experiment: Antimicrobial activity against Escherichia coli DH10B harboring recombinant Aeromonas allosaccharophila AL-1 beta-lactamase PER2 by agar dilution method; assay type: functional; conditions: K-12 DH10B
Escherichia coli [7] = experiment: Antimicrobial activity against Escherichia coli DH10B harboring recombinant Aeromonas allosaccharophila AL-1 beta-lactamase PER2 by agar dilution method in presence of 4 ug/ml of clavulanic acid; assay type: functional; conditions: K-12 DH10B
Escherichia coli [8] = experiment: Antimicrobial activity against Escherichia coli DH10B by agar dilution method in presence of 4 ug/ml of clavulanic acid; assay type: functional; conditions: K-12 DH10B; how it was run: as §1
[9] = test system: Aeromonas allosaccharophila; experiment: Antimicrobial activity against Aeromonas allosaccharophila AL-1 expressing beta-lactamase PER6 by agar dilution method in presence of 4 ug/ml of clavulanic acid; assay type: functional; how it was run: as §2
Escherichia coli [10] = experiment: Antimicrobial activity against Escherichia coli DH10B harboring recombinant Aeromonas allosaccharophila AL-1 beta-lactamase PER1 by agar dilution method in presence of 4 ug/ml of clavulanic acid; assay type: functional; conditions: K-12 DH10B
Escherichia coli [11] = experiment: Antimicrobial activity against Escherichia coli DH10B harboring recombinant Aeromonas allosaccharophila AL-1 beta-lactamase PER6 by agar dilution method in presence of 4 ug/ml of clavulanic acid; assay type: functional; conditions: K-12 DH10B

Row | Compound | MIC (Escherichia coli [1]) | MIC [2] | kcat/Km [3] | MIC (Escherichia coli [4]) | MIC (Escherichia coli [5]) | MIC (Escherichia coli [6]) | MIC (Escherichia coli [7]) | MIC (Escherichia coli [8]) | MIC [9] | MIC (Escherichia coli [10]) | MIC (Escherichia coli [11])
1 | C[C@@H](O)[C@H]1C(=O)N2C(C(=O)O)=C(S[C@@H]3CN[C@H](C(=O)Nc4cccc(C(=O)O)c4)C3)[C@H](C)[C@H]12 | < 0.03 µg/mL | 0.5 µg/mL (≈ 1.05 µM) | – | – | – | – | – | – | – | – | –
2 | CO/N=C(\C(=O)N[C@@H]1C(=O)N2C(C(=O)[O-])=C(C[N+]3(C)CCCC3)CS[C@H]12)c1csc(N)n1 | – | 0.5 µg/mL (≈ 1.04 µM) | 20000 M⁻¹ s⁻¹ | 16 µg/mL | 32 µg/mL | 32 µg/mL | – | – | – | – | –
3 | CC1(C)S[C@@H]2[C@H](NC(=O)Cc3ccccc3)C(=O)N2[C@H]1C(=O)O | – | – | 120000 M⁻¹ s⁻¹ | – | – | – | – | – | – | – | –
4 | CC1(C)S[C@@H]2[C@H](NC(=O)[C@H](N)c3ccccc3)C(=O)N2[C@H]1C(=O)O | – | – | 330000 M⁻¹ s⁻¹ | – | – | – | – | – | – | – | –
5 | CC1(C)S[C@@H]2[C@H](NC(=O)[C@H](N)c3ccc(O)cc3)C(=O)N2[C@H]1C(=O)O [AMOXICILLIN] | 4 µg/mL (≈ 10.9 µM) | > 256 µg/mL | – | > 256 µg/mL | > 256 µg/mL | > 256 µg/mL | 6 µg/mL | 4 µg/mL | 12 µg/mL | 4 µg/mL | 4 µg/mL
6 | C[C@H]1[C@H](NC(=O)/C(=N\OC(C)(C)C(=O)O)c2csc(N)n2)C(=O)N1S(=O)(=O)O [AZTREONAM] | – | 1 µg/mL (≈ 2.3 µM) | 120000 M⁻¹ s⁻¹ | > 256 µg/mL | > 256 µg/mL | > 256 µg/mL | – | – | – | – | –
7 | CO/N=C(\C(=O)N[C@@H]1C(=O)N2C(C(=O)O)=C(COC(C)=O)CS[C@H]12)c1csc(N)n1 [CEFOTAXIME] | 0.12 µg/mL (≈ 0.263 µM) | 2 µg/mL (≈ 4.39 µM) | 760000 M⁻¹ s⁻¹ | 48 µg/mL | 64 µg/mL | 64 µg/mL | – | – | – | – | –
8 | CO[C@@]1(NC(=O)Cc2cccs2)C(=O)N2C(C(=O)O)=C(COC(N)=O)CS[C@@H]21 [CEFOXITIN] | 1 µg/mL (≈ 2.34 µM) | 0.5 µg/mL (≈ 1.17 µM) | < 10000 M⁻¹ s⁻¹ | 2 µg/mL | 2 µg/mL | 2 µg/mL | – | – | – | – | –
